Reference: ChEMBL document CHEMBL1944612, “Structural modification of ginsenoside Rh(2) by fatty acid esterification and its detoxification property in antitumor” (Bioorg Med Chem Lett, 2012)

Experiments:
H22 = assay: Antitumor activity against human H22 cells xenografted in Kunming mouse assessed as reduction in tumor volume at 20 mg/kg, po qd for 10 days; details: 240 h, read-out: INH
H22 (Mus musculus) = assay: Antitumor activity against mouse H22 cells xenografted in Kunming mouse assessed as reduction in tumor weight at 5 mg/kg, po qd for 10 days; details: 240 h
Mus musculus [1] = assay: Immunostimulatory activity in Kunming mouse xenografted with […] cells assessed as change in thymus mass at 5 mg/kg, po qd for 10 days (reference value: 1.83 +/- 0.85 mg/kg); assay type: functional
[2] = Growth inhibition of human QSG7701 cells at 50 uM after 48 hrs by MTT assay; details: read-out: GI
How it was run: (§1)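 QSG-7701 human hepatocytes seeded at 5×10^3 cells/mL in 96-well plates. Compounds were dissolved in DMSO and diluted in RPMI 1640 (final DMSO <0.1%), in triplicate, for 48 h. MTT (5 mg/mL stock) was added for 2 h, and formazan was dissolved in DMSO. OD was read at 570 nm (450 nm reference). IC50 is the concentration giving 50% absorbance reduction versus vehicle control.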

[3] = Growth inhibition of human QSG7701 cells after 48 hrs by MTT assay; details: QSG7701, 48 h; how it was run: as §1
Mus musculus [4] = assay: Toxicity in Kunming mouse xenografted with […] cells assessed as change in body weight at 20 mg/kg, po qd for 10 days (reference value: 24.8 +/- 1.1 g); assay type: organism-based; parameters: dose 20 mg/kg, route oral; details: in vivo, 240 h
Mus musculus [5] = assay: Immunostimulatory activity in Kunming mouse xenografted with […] cells assessed as change in thymus mass at 10 mg/kg, po qd for 10 days (reference value: 1.83 +/- 0.85 mg/kg); assay type: functional
Mus musculus [6] = assay: Immunostimulatory activity in Kunming mouse xenografted with […] cells assessed as change in spleen mass at 10 mg/kg, po qd for 10 days (reference value: 6.61 +/- 1.84 mg/kg); assay type: functional
Mus musculus [7] = assay: Immunostimulatory activity in Kunming mouse xenografted with […] cells assessed as change in spleen mass at 5 mg/kg, po qd for 10 days (reference value: 6.61 +/- 1.84 mg/kg); assay type: functional
Mus musculus [8] = assay: Toxicity in Kunming mouse xenografted with human H22 cells assessed as change in body weight at 20 mg/kg, po qd for 10 days (reference value: 23.4 +/- 2.8 g); assay type: organism-based; parameters: dose 20 mg/kg, route oral; details: in vivo, 240 h

SMILES	inhibition in vivo at 20 mg/kg (H22)	inhibition in vivo at 5 mg/kg (H22 (Mus musculus))	Activity (Mus musculus [1])	inhibition at 48 h, 50 µM [2]	IC50 [3]	Activity (Mus musculus [4])	Activity (Mus musculus [5])	Activity (Mus musculus [6])	Activity (Mus musculus [7])	Activity (Mus musculus [8])
O=P1(N(CCCl)CCCl)NCCCO1 (configuration not stated) [CYCLOPHOSPHAMIDE ANHYDROUS]	72%	–	–	–	–	–	–	–	–	–
CCCCCCCC(=O)OC[C@H]1O[C@@H](O[C@H]2CC[C@]3(C)[C@H]4C[C@@H](OC(=O)CCCCCCC)[C@@H]5[C@@H]([C@@](C)(O)CCC=C(C)C)CC[C@@]5(C)[C@]4(C)CC[C@H]3C2(C)C)[C@H](O)[C@@H](O)[C@@H]1O	–	52%	2.15 mg/g	18%	80.5 µM	27.1 g	3.42 mg/g	6.31 mg/g	5.27 mg/g	–
CC(C)=CCC[C@](C)(O)[C@H]1CC[C@]2(C)[C@@H]1[C@H](O)C[C@@H]1[C@@]3(C)CC[C@H](O[C@@H]4O[C@H](CO)[C@@H](O)[C@H](O)[C@H]4O)C(C)(C)[C@@H]3CC[C@]12C [GINSENOSIDE RH2]	–	53%	2.25 mg/g	83%	37.3 µM	–	2.09 mg/g	5.35 mg/g	5.48 mg/g	23.2 g
